Results reported in ChEMBL document CHEMBL2396613, “Anti-leishmanial evaluation of C2-aryl quinolines: mechanistic insight on bioenergetics and sterol biosynthetic pathway of Leishmania braziliensis” (Bioorg Med Chem, 2013).
Active and inactive are the calls of the source. The rule behind the calls is not given here.

Experiments:
Leishmania braziliensis [1] = assay: Induction of acidocalcisomes alkalinization in Leishmania (V.) braziliensis MHOM/CO/87/UA301 at 1 uM up to 1400 seconds using acridine orange staining; type: functional, organism-based
[2] = Cytotoxicity against mouse BMDM after 96 hrs by MTT assay
Outline: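 Host-cell MTT test on mouse bone-marrow-derived macrophages (L-929 conditioned medium): 5000 cells/well were exposed to 100, 200 and 300 μM. MTT was added, cells were lysed with acidic isopropanol and read at 570 nm.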

Leishmania braziliensis [3] = assay: Antileishmanial activity against promastigotes of Leishmania (V.) braziliensis MHOM/CO/87/UA301 after 96 hrs by MTT assay; type: functional, organism-based; settings: MHOM/CO/87/UA301, 96 h
[4] = Cytotoxicity against mouse BMDM at 20 to 100 uM after 96 hrs by MTT assay
Leishmania braziliensis [5] = assay: Induction of acidocalcisomes alkalinization in Leishmania (V.) braziliensis MHOM/CO/87/UA301 at 6 uM up to 1200 seconds using acridine orange staining; type: functional, organism-based
Outline: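 Promastigotes (10⁹ cells/mL), washed twice in KCl/Tris buffer, were loaded with 2 μM acridine orange for 5 min at 29 °C. Fluorescence (ex 488, em 530 nm) was recorded in a stirred cuvette at 29 °C.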

Leishmania braziliensis [6] = assay: Effect on sterol biosynthesis in Leishmania (V.) braziliensis MHOM/CO/87/UA301 assessed as endogenous 14-desmethyl 5-dehydroepisterol level at 6 uM (reference value: 63.7 +/- 1.02%)
Leishmania braziliensis [7] = assay: Effect on sterol biosynthesis in Leishmania (V.) braziliensis MHOM/CO/87/UA301 assessed as exogenous cholesterol level at 6 uM (reference value: 13.6 +/- 0.51%)
Leishmania braziliensis [8] = assay: Effect on sterol biosynthesis in Leishmania (V.) braziliensis MHOM/CO/87/UA301 assessed as endogenous squalene level at 6 uM (reference value: 22.7 +/- 0.12%)
Leishmania braziliensis [9] = assay: Antileishmanial activity against amastigotes of Leishmania (V.) braziliensis MHOM/CO/87/UA301 infected in BMDM assessed as reduction of intracellular amastigotes after 96 hrs by Giemsa staining; type: functional, organism-based; settings: MHOM/CO/87/UA301, BMDM
Outline: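 Mouse bone-marrow macrophages, differentiated in L-929 conditioned medium, were mixed 1:10 with promastigotes in DMEM + 10% FBS. Co-cultures sat on glass coverslips for 18 h at 37 °C, 5% CO2. Medium was then replaced with compound-containing medium for 96 h. Cells were Giemsa-stained and counted. EC50 was based on the number of amastigotes per macrophage; triplicate.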

Leishmania braziliensis [10] = assay: Reduction of mitochondrial membrane potential in Leishmania (V.) braziliensis MHOM/CO/87/UA301 assessed as increase in fluorescence at 6 uM up to 1400 seconds using rhodamine 123 by spectrofluorimeter analysis; type: functional, organism-based
Outline: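 Fluorescence (ex 488, em 530 nm) was followed in a spectrofluorimeter at 29 °C under continuous agitation. FCCP served as protonophore comparator.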

SMILES	IC50 [2]	IC50 (Leishmania braziliensis [3])	also measured
CO[C@@H]1C[C@@H](C[C@H]2CC[C@H](C)[C@H]([C@@H](C)C(=O)O)O2)O[C@]2(O[C@](C)([C@H]3CC[C@@](C)([C@@H]4O[C@@H]([C@H]5O[C@@](O)(CO)[C@H](C)C[C@@H]5C)C[C@@H]4C)O3)C[C@H]2C)[C@@H]1C	–	–	Activity (Leishmania braziliensis [1]): Active
CCN(CC)CCCCCCNc1cc(OC)cc2c(C)ccnc12 [SITAMAQUINE]	≤ 100 µM	≤ 50 µM	–
Cc1cc(C)c2ccc(-c3ccccc3)nc2c1	≤ 100 µM	≤ 50 µM	–
CCc1ccc2nc(-c3ccccc3)ccc2c1	≥ 200 µM	≤ 50 µM	Activity [4]: Non-toxic; Activity (Leishmania braziliensis [5]): Active; mass % of sterol at 6 µM (Leishmania braziliensis [6]): 23.4%; mass % of sterol at 6 µM (Leishmania braziliensis [7]): 12.3%; mass % of sterol at 6 µM (Leishmania braziliensis [8]): 64.3%; EC50 (Leishmania braziliensis [9]): 20 µM; Activity (Leishmania braziliensis [10]): Active
Cc1cc(C)c2ccc(-c3ccc4c(c3)OCO4)nc2c1	–	≥ 50 µM	–
c1ccc2nc(-c3ccc4c(c3)OCO4)ccc2c1	–	≥ 50 µM	–
CCc1ccc2nc(-c3ccc4c(c3)OCO4)ccc2c1	–	≥ 50 µM	–
CCCCCCCCCCCCCCCCOP(=O)([O-])OCC[N+](C)(C)C [MILTEFOSINE]	≥ 200 µM	≤ 50 µM	–
COc1ccc2nc(-c3ccc4c(c3)OCO4)ccc2c1	–	≥ 50 µM	–
Cc1ccc2nc(-c3ccc4c(c3)OCO4)ccc2c1	–	≥ 50 µM	–
